From ChEMBL document CHEMBL3797091, “Part 2. Notch-sparing γ-secretase inhibitors: The study of novel γ-amino naphthyl alcohols” (Bioorg Med Chem Lett, 2016) come the findings set out here.

pIC50: −log10 of the molar value. Values after ≈ are worked out from the molar mass of the structure shown. Active and inactive are the calls of the source. The calls are words filed in the database; no cut-off is given here.

The target of one series is T1, Gamma-secretase (Homo sapiens) (UniProt Q96BI3+Q9NZ42+Q8WW43+P49768+Q92542+P49810). The series is described as follows: Inhibition of human gamma secretase mediated amyloid beta (1 to 40) production expressed in CHO cells at 50 uM using APP based Flag-C-100 as substrate after 4 hrs by ELISA. In kind it is cell-based.
Settings: not given
The method, boiled down:
(§1)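 Enzyme: γ-secretase complex purified from CHO cells stably overexpressing all four human components. Substrate: recombinant APP-based C-100 FLAG. Reaction in 0.2% CHAPSO/HEPES, pH 7.5, at 37°C for 4 h, with compounds in DMSO (1% DMSO final). Stopped with 0.5% SDS. Aβ40 measured by commercial ELISA.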
Background: ELISA stands for enzyme-linked immunosorbent assay.
Usually inhibition stands for the share of the control response that was lost under treatment. `CCC(CC)(CN(Cc1ccccc1)C(C)C)C(=O)c1ccc2ccccc2c1` showed an inhibition of 40%.

A further series concerns the target T1, Gamma-secretase (Homo sapiens). As to the kind of experiment: Inhibition of human gamma secretase mediated amyloid beta (1 to 40) production expressed in CHO cells at 100 uM using APP based Flag-C-100 as substrate after 4 hrs by ELISA.
Settings: not given
In kind it is cell-based. The method, boiled down: as §1
Compound `CC(C)N(Cc1ccccc1)CC(C)(C)C(O)c1ccc2ccccc2c1` (racemic) displayed an inhibition of 72%.

Regarding `OC(CCN1CCN(c2ccc(F)cc2)CC1)c1ccc2ccccc2c1` (racemic), the inhibition worked out at 61%.

`CC(C)N(CCC(O)c1ccc2ccccc2c1)Cc1ccc(F)c(F)c1` (racemic): the inhibition was 64%.

The compound `CN(CCC(O)c1ccc2ccccc2c1)Cc1ccccc1` (racemic) yielded an inhibition of 15%.

As for `CCN(CCC(O)c1ccc2ccccc2c1)Cc1ccccc1` (racemic), the inhibition is 15%.

In turn, `CC(C)N(CCC(O)c1ccc(OC2CCCCO2)cc1)Cc1ccccc1` (racemic) returned an inhibition of 0%.

`CC(C)N(CCC(O)c1ccc(C(C)(C)C)cc1)Cc1ccccc1` (racemic) returned an inhibition of 72%.

The compound `OC(CCN(Cc1ccccc1)Cc1ccccc1)c1ccc2ccccc2c1` (racemic) gave an inhibition of 32%.

`OC(CCN1CCN(c2cccc(C(F)(F)F)c2)CC1)c1ccc2ccccc2c1` (racemic) returned an inhibition of 38%.

On to `CC(C)(C)N(CCC(O)c1ccc2ccccc2c1)Cc1ccccc1` (racemic), for which the inhibition is 0%.

`CC(C)N(CCC(O)c1ccc(Oc2ccccc2)cc1)Cc1ccccc1` (racemic) displayed an inhibition of 24%.

As to `Cc1ccc(C(O)CCN(Cc2ccccc2)C(C)C)cc1F` (racemic), the inhibition worked out at 29%.

Take `CC(C)N(CCC(O)c1ccc2c(c1)OCO2)Cc1ccccc1` (racemic): the inhibition was determined as 0%.

Compound `CC(C)CN(CCC(O)c1ccc2ccccc2c1)Cc1ccccc1` (racemic) showed an inhibition of 0%.

As for `CC(C)N(CCC(O)c1ccc2ccccc2c1)Cc1ccc(C#N)cc1` (racemic), the inhibition turned out to be 19%.

Compound `CCC(CC)(CN(Cc1ccc(Cl)c(Cl)c1)C(C)C)C(O)c1ccc2ccccc2c1` (racemic) gave an inhibition of 59%.

As to `COc1ccc(CN(CCC(O)c2ccc3ccccc3c2)C(C)C)cc1` (racemic), the inhibition amounted to 55%.

`CC(C)N(Cc1ccccc1)CC(O)c1ccc2ccccc2c1` (racemic) had an inhibition of 0%.

In turn, `CCC(CC)(CN(Cc1ccc(F)c(F)c1)C(C)C)C(O)c1ccc2ccccc2c1` (racemic) came in with an inhibition of 69%.

For the compound `CC(C)N(CCC(O)c1ccc2ccccc2c1)c1ccccc1` (racemic), the inhibition stood at 68%.

In turn, `CC(C)N(CCC(O)c1cccc(Oc2ccccc2)c1)Cc1ccccc1` (racemic) yielded an inhibition of 30%.

With `CC(C)N(CCC(O)c1ccc2ccccc2c1)Cc1cc(F)cc(F)c1` (racemic), the inhibition was 54%.

Turning to `COc1ccc(N2CCN(CCC(O)c3ccc4ccccc4c3)CC2)cc1` (racemic), the inhibition was 0%.

The compound `CC(C)N(CCC(O)c1ccc2ccccc2c1)Cc1ccccc1` (racemic) returned an inhibition of 81%.

For `CC(C)N(CCC(O)c1cc(C(F)(F)F)cc(C(F)(F)F)c1)Cc1ccccc1` (racemic), the inhibition stood at 15%.

Turning to `COc1cc(CN(CCC(O)c2ccc3ccccc3c2)C(C)C)cc(OC)c1` (racemic), the inhibition is 17%.

Regarding `CC(C)N(CCC(O)c1ccc2ccccc2c1)Cc1cccc(C#N)c1` (racemic), the inhibition was 7%.

In turn, `CC(C)N(CCC(O)c1ccc(OCc2ccccc2)cc1)Cc1ccccc1` (racemic) returned an inhibition of 31%.

`CC(C)N(CCCC(O)c1ccc2ccccc2c1)Cc1ccccc1` (racemic) returned an inhibition of 18%.

In turn, `OC(CCN1CCN(Cc2ccccc2)CC1)c1ccc2ccccc2c1` (racemic) yielded an inhibition of 15%.

With `CCC(CC)(CN(Cc1ccccc1)C(C)C)C(O)c1ccc2ccccc2c1` (racemic), the inhibition worked out at 82%.

`COC(CCN(Cc1ccccc1)C(C)C)c1ccc2ccccc2c1` (racemic) displayed an inhibition of 51%.

On to `CC(C)N(CCC(O)c1ccc2ccccc2c1)Cc1ccc(Cl)c(Cl)c1` (racemic), for which the inhibition amounted to 60%.

Consider `CC(C)N(CCC(O)c1cccc2ccccc12)Cc1ccccc1` (racemic), for which the inhibition came out at 46%.

As for `CC(C)N(CCC(O)c1cc(F)cc(Cl)c1)Cc1ccccc1` (racemic), the inhibition was 30%.

`CC(C)N(CCC(O)c1ccc2ccccc2c1)Cc1ccc(F)c(Cl)c1` (racemic): the inhibition worked out at 38%.

`OC(CCN(Cc1ccccc1)C1CC1)c1ccc2ccccc2c1` (racemic) had an inhibition of 36%.

With `CC(C)N(CCC(O)c1ccccc1)Cc1ccccc1` (racemic), the inhibition was 10%.

`OC(CCN1CCN(c2ccccc2)CC1)c1ccc2ccccc2c1` (racemic) gave an inhibition of 0%.

The compound `CC(C)N(CCC(O)c1cc2ccccc2o1)Cc1ccccc1` (racemic) showed an inhibition of 0%.

For another series the target is unchanged. As to the kind of experiment: Inhibition of human gamma secretase mediated notch 1 processing by Western blot analysis. The format is protein-complex assay.
Settings: not given
On to `CC(C)N(Cc1ccccc1)CC(C)(C)C(O)c1ccc2ccccc2c1` (racemic), for which the inhibition entry is “inactive”.

Take `OC(CCN1CCN(c2ccc(F)cc2)CC1)c1ccc2ccccc2c1` (racemic): the inhibition entry is “inactive”.

Take `CC(C)N(CCC(O)c1ccc2ccccc2c1)Cc1ccc(F)c(F)c1` (racemic): the inhibition entry is “inactive”.

Take `CN(CCC(O)c1ccc2ccccc2c1)Cc1ccccc1` (racemic): the inhibition result was “inactive”.

As for `CC(C)N(CCC(O)c1ccc(C(C)(C)C)cc1)Cc1ccccc1` (racemic), the inhibition entry was “Active”.

On to `OC(CCN1CCN(c2cccc(C(F)(F)F)c2)CC1)c1ccc2ccccc2c1` (racemic), for which the inhibition result is “inactive”.

For `CC(C)N(CCC(O)c1ccc(Oc2ccccc2)cc1)Cc1ccccc1` (racemic), the inhibition entry was “inactive”.

For the compound `Cc1ccc(C(O)CCN(Cc2ccccc2)C(C)C)cc1F` (racemic), the inhibition result is “Active”.

For `CCC(CC)(CN(Cc1ccc(Cl)c(Cl)c1)C(C)C)C(O)c1ccc2ccccc2c1` (racemic), the inhibition result was “inactive”.

Take `COc1ccc(CN(CCC(O)c2ccc3ccccc3c2)C(C)C)cc1` (racemic): the inhibition result is “inactive”.

For the compound `CC(C)N(Cc1ccccc1)CC(O)c1ccc2ccccc2c1` (racemic), the inhibition entry was “Active”.

`CCC(CC)(CN(Cc1ccc(F)c(F)c1)C(C)C)C(O)c1ccc2ccccc2c1` (racemic): the inhibition result is “inactive”.

As for `CC(C)N(CCC(O)c1ccc2ccccc2c1)c1ccccc1` (racemic), the inhibition entry was “Active”.

As for `CC(C)N(CCC(O)c1cccc(Oc2ccccc2)c1)Cc1ccccc1` (racemic), the inhibition result was “inactive”.

As for `CC(C)N(CCC(O)c1ccc2ccccc2c1)Cc1cc(F)cc(F)c1` (racemic), the inhibition entry was “Active”.

Turning to `CC(C)N(CCC(O)c1ccc2ccccc2c1)Cc1ccccc1` (racemic), the inhibition entry was “inactive”.

For `CC(C)N(CCC(O)c1cc(C(F)(F)F)cc(C(F)(F)F)c1)Cc1ccccc1` (racemic), the inhibition entry was “Active”.

`COc1cc(CN(CCC(O)c2ccc3ccccc3c2)C(C)C)cc(OC)c1` (racemic): the inhibition result was “inactive”.

As to `CC(C)N(CCC(O)c1ccc(OCc2ccccc2)cc1)Cc1ccccc1` (racemic), the inhibition entry was “inactive”.

In the case of `CC(C)N(CCCC(O)c1ccc2ccccc2c1)Cc1ccccc1` (racemic), the inhibition entry was “Active”.

For `OC(CCN1CCN(Cc2ccccc2)CC1)c1ccc2ccccc2c1` (racemic), the inhibition result is “inactive”.

Turning to `CCC(CC)(CN(Cc1ccccc1)C(C)C)C(O)c1ccc2ccccc2c1` (racemic), the inhibition entry is “inactive”.

On to `COC(CCN(Cc1ccccc1)C(C)C)c1ccc2ccccc2c1` (racemic), for which the inhibition entry is “inactive”.

On to `CC(C)N(CCC(O)c1ccc2ccccc2c1)Cc1ccc(Cl)c(Cl)c1` (racemic), for which the inhibition entry was “inactive”.

As to `CC(C)N(CCC(O)c1cccc2ccccc12)Cc1ccccc1` (racemic), the inhibition result is “inactive”.

For the compound `CC(C)N(CCC(O)c1cc(F)cc(Cl)c1)Cc1ccccc1` (racemic), the inhibition entry is “Active”.

Turning to `CC(C)N(CCC(O)c1ccccc1)Cc1ccccc1` (racemic), the inhibition entry was “Active”.

`OC(CCN1CCN(c2ccccc2)CC1)c1ccc2ccccc2c1` (racemic): the inhibition result was “inactive”.

Test system in a further series: not listed separately
As to the kind of experiment: Solubility of compound in PBS buffer at pH 7.4. In kind it is physicochemical.
Settings: not given
Broadly, the solubility is how much of the substance goes into solution per volume. High values mean a readily soluble substance, low ones a poorly soluble substance. `CC(C)N(CCC(O)c1ccc2ccccc2c1)Cc1ccccc1` (racemic) displayed a solubility of 98 µM (≈ 32.7 µg/mL).

Test system in the next series: not listed separately
The series is described as follows: Lipophilicity, log D of the compound. In kind it is physicochemical. The following applies: octanol/water.
Usually logD stands for the decadic logarithm of the distribution of all forms, ionised or not, between an organic phase and buffer at a given pH. Low readings indicate lower lipophilicity, high ones higher lipophilicity. On to `CC(C)N(CCC(O)c1ccc2ccccc2c1)Cc1ccccc1` (racemic), for which the logD turned out to be 3.4.

Test system in a further series: not listed separately
As to the kind of experiment: Plasma protein binding in human. In kind it is ADME, cell-free. Particulars: read-out: PPB (converted).
Take `CC(C)N(CCC(O)c1ccc2ccccc2c1)Cc1ccccc1` (racemic): the fraction unbound was 0.1.

Test system in a further series: not listed separately
As to the kind of experiment: Permeability of the compound across apical to basolateral side. The format is ADME. The following applies: not told; read-out: permeability.
Take `CC(C)N(CCC(O)c1ccc2ccccc2c1)Cc1ccccc1` (racemic): the Papp A→B was determined as 18.4 ×10⁻⁶ cm/s.

Test system in the next series: not listed separately
As to the kind of experiment: Metabolic stability in human liver microsomes assessed as parent compound remaining after 60 mins. The format is ADME. Particulars: read-out: Stability.
In the case of `CC(C)N(CCC(O)c1ccc2ccccc2c1)Cc1ccccc1` (racemic), the remaining at 1 h stood at 1%.

Test system in a further series: not listed separately
The series is described as follows: Metabolic stability in rat liver microsomes assessed as parent compound remaining after 60 mins. The format is ADME. The following applies: read-out: Stability. (Liver microsomes are a subcellular fraction often used to study metabolism.)
For `CC(C)N(CCC(O)c1ccc2ccccc2c1)Cc1ccccc1` (racemic), the remaining at 1 h came out at 0%.

The target of another series is T1, Gamma-secretase (Homo sapiens). As to the kind of experiment: Inhibition of human gamma secretase mediated amyloid beta 42 production expressed in CHO cells at 100 uM using APP based Flag-C-100 as substrate after 4 hrs by ELISA. In kind it is cell-based.
Settings: not given
Consider `OC(CCN1CCN(c2cccc(C(F)(F)F)c2)CC1)c1ccc2ccccc2c1` (racemic), for which the inhibition stood at 14%.

As to `CC(C)N(CCC(O)c1ccc2ccccc2c1)Cc1ccccc1` (racemic), the inhibition is 67%.

The next series shares this target. The series is described as follows: Inhibition of gamma secretase (unknown origin)-mediated amyloid beta (1 to 40) production at 100 uM by cell based assay.
Settings: not given
As for `CCC(CC)(CN(Cc1ccccc1)C(C)C)C(O)c1ccc2ccccc2c1` (racemic), the inhibition came out at 80%.

For the next series the target is unchanged. As to the kind of experiment: Inhibition of gamma secretase (unknown origin)-mediated amyloid beta (1 to 42) production at 100 uM by cell based assay.
Settings: not given
The compound `CC(C)N(CCC(O)c1ccc2ccccc2c1)Cc1ccc(F)c(F)c1` (racemic) displayed an inhibition of 23%.

For the compound `CCC(CC)(CN(Cc1ccccc1)C(C)C)C(O)c1ccc2ccccc2c1` (racemic), the inhibition came out at 100%.

Another series deals with Gamma-secretase. As to the kind of experiment: Inhibition of gamma secretase (unknown origin)-mediated notch processing by cell based assay. Details: species or system Homo sapiens.
Settings: not given
Usually pIC50 stands for the IC50 on a negative log10 scale, so that one unit is a factor of ten. In turn, `CC(C)N(CCC(O)c1ccc2ccccc2c1)Cc1ccccc1` (racemic) showed a pIC50 of under 4.00.

As to `CCC(CC)N(Cc1ccc(C(=O)O)cc1)S(=O)(=O)c1ccc(Cl)cc1`, the pIC50 is 5.00.

As to `CCC(CC)(CN(Cc1ccccc1)C(C)C)C(O)c1ccc2ccccc2c1` (racemic), the pIC50 is under 4.12.

The next series concerns the target T1, Gamma-secretase (Homo sapiens). As to the kind of experiment: Inhibition of gamma secretase (unknown origin)-mediated amyloid beta (1 to 42) production at 30 uM by cell based assay.
Settings: not given
`CC(C)N(CCC(O)c1ccc(C(C)(C)C)cc1)Cc1ccccc1` (racemic) had an inhibition of 14%.

In the case of `CC(C)N(CCC(O)c1ccc2ccccc2c1)Cc1ccccc1` (racemic), the inhibition stood at 45%.

For the compound `CC(C)N(CCC(O)c1cc(C(F)(F)F)cc(C(F)(F)F)c1)Cc1ccccc1` (racemic), the inhibition stood at 81%.
